Measurements taken from ChEMBL document CHEMBL4346672, “Antimicrobial and KPC/AmpC inhibitory activity of functionalized benzosiloxaboroles” (Eur J Med Chem, 2019).
Values after ≈ are worked out from the molar mass of the structure shown. Active and inactive are the calls of the source. The calls are words filed in the database; no cut-off is given here.

What was measured:
Enterobacter cloacae [1] = experiment: Antibacterial activity against Enterobacter cloacae DSM 6234 assessed as diameter of zone inhibition measured after 18 hrs by CLSI disc diffusion method; format: functional
In short: (§1)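 Disc diffusion on Mueller-Hinton II agar. Compounds dissolved in DMSO. Strains stored at -80 °C and subcultured twice on tryptic soy agar before testing. Inhibition zones read after 35 °C, 18 h.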

Candida albicans [2] = experiment: Antifungal activity against Candida albicans ATCC 90028 assessed as diameter of zone inhibition incubated for 24 hrs by CLSI disc diffusion method; format: functional
In short: (§2)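 Yeast disc diffusion on Mueller-Hinton agar supplemented with 2% glucose and 0.5 mg/L methylene blue. Compounds in DMSO. Yeasts subcultured on Sabouraud dextrose agar before testing. Zones read after 35 °C, 24 h.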

[3] = Dissociation constant, pKa1 of compound in 0.1 M NaOH by potentiometric analysis; format: physicochemical
Serratia marcescens [4] = experiment: Antibacterial activity against Serratia marcescens ATCC 13880 assessed as fold reduction of MIC in presence of efflux pump inhibitor PAbetaN incubated for 18 hrs by broth microdilution method; format: functional
In short: (§3)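 MICs determined with and without PAβN at 50 mg/L in Mueller-Hinton broth containing 1 mM MgSO₄. 2-fold serial dilutions per CLSI. Fold change taken from the paired MICs after 35 °C, 18 h.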

Acinetobacter baumannii [5] = experiment: Antibacterial activity against Acinetobacter baumannii ATCC 19606 assessed as fold reduction of MIC in presence of efflux pump inhibitor PAbetaN incubated for 18 hrs by broth microdilution method; format: functional; in short: as §3
Pichia kudriavzevii [6] = experiment: Antifungal activity against Candida krusei ATCC 6258 assessed as diameter of zone inhibition incubated for 24 hrs by CLSI disc diffusion method; format: functional; in short: as §2
Proteus mirabilis [7] = experiment: Antibacterial activity against Proteus mirabilis ATCC 12453 assessed as diameter of zone inhibition measured after 18 hrs by CLSI disc diffusion method; format: functional; in short: as §1
[8] = test system: Bordetella bronchiseptica; experiment: Antibacterial activity against Bordetella bronchiseptica ATCC 4617 assessed as diameter of zone inhibition measured after 18 hrs by CLSI disc diffusion method; format: functional; in short: as §1
Enterococcus faecalis [9] = experiment: Antibacterial activity against Enterococcus faecalis ATCC 29212 measured after 18 hrs by CLSI broth dilution method; format: functional; settings: ATCC 29212, 18 h
In short: (§4)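 Broth MIC in Mueller-Hinton II broth following CLSI, compounds dissolved in DMSO. Strains subcultured twice on tryptic soy agar before testing. Growth read after 35 °C, 18 h.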

[10] = test system: Stenotrophomonas maltophilia; experiment: Antibacterial activity against Stenotrophomonas maltophilia ATCC 13637 assessed as diameter of zone inhibition measured after 18 hrs by CLSI disc diffusion method; format: functional; in short: as §1
Staphylococcus aureus [11] = experiment: Antibacterial activity against Staphylococcus aureus ATCC 6538P measured after 18 hrs by CLSI broth dilution method; format: functional; in short: as §4
Candida parapsilosis [12] = experiment: Antifungal activity against Candida parapsilosis ATCC 22019 assessed as diameter of zone inhibition incubated for 24 hrs by CLSI disc diffusion method; format: functional; in short: as §2
Staphylococcus aureus [13] = experiment: Antibacterial activity against Staphylococcus aureus ATCC 6538P assessed as diameter of zone inhibition measured after 18 hrs by CLSI disc diffusion method; format: functional; in short: as §1
Serratia marcescens [14] = settings: ATCC 13880
Saccharomyces cerevisiae [15] = experiment: Antifungal activity against Saccharomyces cerevisiae ATCC 9763 assessed as decrease in fungal cell growth at 0.78 to 12.5 mg/L incubated for 24 hrs by CLSI broth dilution method; format: functional; settings: ATCC 9763, 24 h
In short: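 Yeast strain subcultured on Sabouraud dextrose agar for 24–48 h at 30 °C before testing. Compounds dissolved in DMSO.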

Acinetobacter baumannii [16] = experiment: Antibacterial activity against Acinetobacter baumannii ATCC 19606 measured after 18 hrs by CLSI broth dilution method; format: functional; settings: ATCC 19606, 18 h; in short: as §4
[17] = test system: Staphylococcus epidermidis; experiment: Antibacterial activity against Staphylococcus epidermidis ATCC 12228 measured after 18 hrs by CLSI broth dilution method; format: functional; settings: ATCC 12228, 18 h; in short: as §4
Candida albicans [18] = experiment: Antifungal activity against Candida albicans ATCC 90028 assessed as decrease in fungal cell growth at 0.78 to 12.5 mg/L incubated for 24 hrs by CLSI broth dilution method; format: functional; settings: ATCC 90028, 24 h
In short: (§5)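 Yeast broth dilution in RPMI 1640 with 2% glucose, compounds in DMSO. Yeasts pre-grown on Sabouraud dextrose agar. Growth read after 35 °C, 24 h.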

Candida tropicalis [19] = experiment: Antifungal activity against Candida tropicalis IBA 171 assessed as decrease in fungal cell growth at 0.78 to 12.5 mg/L incubated for 24 hrs by CLSI broth dilution method; format: functional; settings: IBA 171, 24 h; in short: as §5
Klebsiella pneumoniae [20] = experiment: Antibacterial activity against Klebsiella pneumoniae ATCC 13883 measured after 18 hrs by CLSI broth dilution method; format: functional; settings: ATCC 13883, 18 h; in short: as §4
Pichia kudriavzevii [21] = experiment: Antifungal activity against Candida krusei ATCC 6258 assessed as decrease in fungal cell growth at 0.78 to 12.5 mg/L incubated for 24 hrs by CLSI broth dilution method; format: functional; settings: ATCC 6258, 24 h; in short: as §5
Candida parapsilosis [22] = experiment: Antifungal activity against Candida parapsilosis ATCC 22019 assessed as decrease in fungal cell growth at 0.78 to 12.5 mg/L incubated for 24 hrs by CLSI broth dilution method; format: functional; settings: Lodderomyces parapsilosis, ATCC 22019, 24 h; in short: as §5
[23] = test system: Staphylococcus epidermidis; experiment: Antibacterial activity against Staphylococcus epidermidis ATCC 12228 assessed as diameter of zone inhibition measured after 18 hrs by CLSI disc diffusion method; format: functional; in short: as §1
Pseudomonas aeruginosa = experiment: Antibacterial activity against Pseudomonas aeruginosa ATCC 27853 assessed as diameter of zone inhibition measured after 18 hrs by CLSI disc diffusion method; format: functional, organism-based; in short: as §1
Candida tropicalis [24] = experiment: Antifungal activity against Candida tropicalis IBA 171 assessed as diameter of zone inhibition incubated for 24 hrs by CLSI disc diffusion method; format: functional; in short: as §2
Enterobacter cloacae [25] = experiment: Antibacterial activity against Enterobacter cloacae DSM 6234 measured after 18 hrs by CLSI broth dilution method; format: functional; settings: DSM 6234, 18 h; in short: as §4
Klebsiella pneumoniae [26] = settings: ATCC 13883
[27] = test system: Bordetella bronchiseptica; experiment: Antibacterial activity against Bordetella bronchiseptica ATCC 4617 measured after 18 hrs by CLSI broth dilution method; format: functional; settings: ATCC 4617, 18 h; in short: as §4
Escherichia coli = experiment: Antibacterial activity against Escherichia coli ATCC 25922 measured after 18 hrs by CLSI broth dilution method; format: functional; settings: ATCC 25922, 18 h; in short: as §4
Enterococcus faecalis [28] = experiment: Antibacterial activity against Enterococcus faecalis ATCC 29212 assessed as diameter of zone inhibition measured after 18 hrs by CLSI disc diffusion method; format: functional; in short: as §1
Saccharomyces cerevisiae [29] = experiment: Antifungal activity against Saccharomyces cerevisiae ATCC 9763 diameter of zone inhibition incubated for 24 hrs by CLSI disc diffusion method; format: functional
In short: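 Disc-diffusion run on Mueller-Hinton II agar with 2% glucose and 0.5 mg/L methylene blue, using compounds in DMSO. Yeast was precultured on Sabouraud dextrose agar (24–48 h, 30 °C). Zones read after 24 h at 35 °C.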

Burkholderia cepacia = experiment: Antibacterial activity against Burkholderia cepacia ATCC 25416 assessed as diameter of zone inhibition measured after 18 hrs by CLSI disc diffusion method; format: functional; in short: as §1
Proteus mirabilis [30] = experiment: Antibacterial activity against Proteus mirabilis ATCC 12453 measured after 18 hrs by CLSI broth dilution method; format: functional; settings: ATCC 12453, 18 h; in short: as §4

Row | SMILES | diameter of the inhibition zone (DIZ) (Enterobacter cloacae [1]) | diameter of the inhibition zone (DIZ) (Candida albicans [2]) | pKa [3] | fold change (FC) (Serratia marcescens [4]) | fold change (FC) (Acinetobacter baumannii [5]) | diameter of the inhibition zone (DIZ) (Pichia kudriavzevii [6]) | diameter of the inhibition zone (DIZ) (Proteus mirabilis [7]) | diameter of the inhibition zone (DIZ) [8] | MIC (Enterococcus faecalis [9]) | diameter of the inhibition zone (DIZ) [10] | MIC (Staphylococcus aureus [11]) | diameter of the inhibition zone (DIZ) (Candida parapsilosis [12]) | diameter of the inhibition zone (DIZ) (Staphylococcus aureus [13]) | DIZ (Serratia marcescens [14]) | MIC (Saccharomyces cerevisiae [15]) | MIC (Acinetobacter baumannii [16]) | MIC [17] | MIC (Candida albicans [18]) | MIC (Candida tropicalis [19]) | MIC (Klebsiella pneumoniae [20]) | further results
1 | C[Si]1(C)OB(O)c2cc(B(O)O)cc(F)c21 | inactive | inactive | 6.6 | 2 | 4 | inactive | inactive | inactive | 400 µg/mL (≈ 1670 µM) | inactive | 50 µg/mL (≈ 208 µM) | inactive | 18 mm | inactive | 400 µg/mL (≈ 1670 µM) | > 400 µg/mL | 50 µg/mL (≈ 208 µM) | 400 µg/mL (≈ 1670 µM) | 400 µg/mL (≈ 1670 µM) | > 400 µg/mL | MIC (Pichia kudriavzevii [21]): 50 µg/mL (≈ 208 µM); MIC (Candida parapsilosis [22]): 100 µg/mL (≈ 417 µM); diameter of the inhibition zone (DIZ) [23]: 29 mm; diameter of the inhibition zone (DIZ) (Pseudomonas aeruginosa): inactive; diameter of the inhibition zone (DIZ) (Candida tropicalis [24]): inactive; MIC (Enterobacter cloacae [25]): > 400 µg/mL; DIZ (Klebsiella pneumoniae [26]): inactive; MIC [27]: > 400 µg/mL; MIC (Escherichia coli): > 400 µg/mL; diameter of the inhibition zone (DIZ) (Enterococcus faecalis [28]): 12 mm; diameter of the inhibition zone (DIZ) (Saccharomyces cerevisiae [29]): inactive; diameter of the inhibition zone (DIZ) (Burkholderia cepacia): inactive; MIC (Proteus mirabilis [30]): > 400 µg/mL
2 | C[Si]1(C)OB(O)c2cc(C=O)cc(F)c21 | inactive | inactive | 5.6 | 8 | 4 | inactive | inactive | inactive | 400 µg/mL (≈ 1790 µM) | inactive | 25 µg/mL (≈ 112 µM) | inactive | 22 mm | inactive | 200 µg/mL (≈ 893 µM) | > 400 µg/mL | 50 µg/mL (≈ 223 µM) | 400 µg/mL (≈ 1790 µM) | 200 µg/mL (≈ 893 µM) | > 400 µg/mL | MIC (Pichia kudriavzevii [21]): > 400 µg/mL; MIC (Candida parapsilosis [22]): 400 µg/mL (≈ 1790 µM); diameter of the inhibition zone (DIZ) [23]: 31 mm; diameter of the inhibition zone (DIZ) (Pseudomonas aeruginosa): inactive; diameter of the inhibition zone (DIZ) (Candida tropicalis [24]): inactive; MIC (Enterobacter cloacae [25]): > 400 µg/mL; DIZ (Klebsiella pneumoniae [26]): inactive; MIC [27]: > 400 µg/mL; MIC (Escherichia coli): > 400 µg/mL; diameter of the inhibition zone (DIZ) (Enterococcus faecalis [28]): inactive; diameter of the inhibition zone (DIZ) (Saccharomyces cerevisiae [29]): inactive; diameter of the inhibition zone (DIZ) (Burkholderia cepacia): inactive; MIC (Proteus mirabilis [30]): > 400 µg/mL
3 | C[Si]1(C)OB(O)c2cc3c(c(F)c21)COB3O | inactive | inactive | 6.3 | 16 | 8 | inactive | inactive | 13 mm | 100 µg/mL (≈ 397 µM) | 14 mm | 3.12 µg/mL (≈ 12.4 µM) | inactive | 20 mm | inactive | 100 µg/mL (≈ 397 µM) | > 400 µg/mL | 6.25 µg/mL (≈ 24.8 µM) | 100 µg/mL (≈ 397 µM) | 100 µg/mL (≈ 397 µM) | > 400 µg/mL | MIC (Pichia kudriavzevii [21]): > 400 µg/mL; MIC (Candida parapsilosis [22]): 50 µg/mL (≈ 198 µM); diameter of the inhibition zone (DIZ) [23]: 34 mm; diameter of the inhibition zone (DIZ) (Pseudomonas aeruginosa): inactive; diameter of the inhibition zone (DIZ) (Candida tropicalis [24]): inactive; MIC (Enterobacter cloacae [25]): > 400 µg/mL; DIZ (Klebsiella pneumoniae [26]): inactive; MIC [27]: 200 µg/mL (≈ 794 µM); MIC (Escherichia coli): 400 µg/mL (≈ 1590 µM); diameter of the inhibition zone (DIZ) (Enterococcus faecalis [28]): 18 mm; diameter of the inhibition zone (DIZ) (Saccharomyces cerevisiae [29]): inactive; diameter of the inhibition zone (DIZ) (Burkholderia cepacia): inactive; MIC (Proteus mirabilis [30]): > 400 µg/mL
